# KCNQ1 pot = potentiators or activators of human KCNQ1 potassium channel | P51787 | CHO-K1 KCNQ1, thallium flux FluxOR fluorescence; stronger effect = higher value | B-score at 10 µM | actives 0.35% (n = 310,000) | AID 2648;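 active = fluorescence ratio B-score, a plate-corrected score, at least three library SD, with initial intensity B-score within 5 SD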
# Target sequence (P51787 whole entry, looked up): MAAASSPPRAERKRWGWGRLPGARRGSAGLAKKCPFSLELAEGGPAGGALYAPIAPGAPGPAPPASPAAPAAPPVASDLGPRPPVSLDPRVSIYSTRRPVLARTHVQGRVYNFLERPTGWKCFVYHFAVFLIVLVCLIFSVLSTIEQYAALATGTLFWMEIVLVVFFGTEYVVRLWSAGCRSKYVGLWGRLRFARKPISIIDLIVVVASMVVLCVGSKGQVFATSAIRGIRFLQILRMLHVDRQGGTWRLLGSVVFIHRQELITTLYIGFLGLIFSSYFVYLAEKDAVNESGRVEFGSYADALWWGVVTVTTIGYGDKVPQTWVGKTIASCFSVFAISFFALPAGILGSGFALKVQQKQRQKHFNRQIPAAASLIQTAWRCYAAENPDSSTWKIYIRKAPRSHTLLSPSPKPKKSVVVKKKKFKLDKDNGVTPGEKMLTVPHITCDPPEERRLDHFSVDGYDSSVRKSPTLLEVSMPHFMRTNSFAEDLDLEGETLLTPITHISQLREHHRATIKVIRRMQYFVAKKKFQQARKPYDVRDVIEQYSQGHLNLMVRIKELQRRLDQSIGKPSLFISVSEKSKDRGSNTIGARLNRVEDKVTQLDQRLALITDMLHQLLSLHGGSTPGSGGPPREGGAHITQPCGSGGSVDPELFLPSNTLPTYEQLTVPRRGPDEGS
#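 Material: CHO-K1 cells stably expressing KCNQ1. Medium: assay buffer for compound exposure, DMSO matched across wells. Reagent: K+/Tl+ depolarizing stimulus. Compound dosing: single-concentration screen. Times: 37 °C overnight plating, 90-min dark dye load, 20-min compound pretreatment. Technique: FluxOR Tl+ flux fluorescence.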
# KCNQ1 block = human KCNQ1 channel inhibition; P51787; CHO-K1 KCNQ1, FluxOR thallium flux fluorescence; stronger effect = higher value; B-score at 10 µM; actives 1.3% (n = 310,000); AID 2642;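 active = compounds whose thallium flux B-score, printed positive for inhibition, exceeds three library SD while starting fluorescence stays within three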;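 note: channel opened by potassium depolarization with thallium stimulus after 20 min compound exposure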
# KCC2 mod = KCC2 (human) Cl- transport modulation; Q9H2X9; KCC2 cells, thallium flux FluoZin-2 fluorescence; B-score of Tl+ flux slope (higher = more flux/activation; lower = inhibition) at 10 µM; actives 2.2% (n = 190,000);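 active = thallium flux slope and its plate-corrected score both differing from the plate sample mean at a set confidence after two filtering rounds, in either direction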;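 note: slope of fluorescence scaled to starting intensity during 10 to 20 s after thallium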
# KCNK3 inh = human KCNK3 channel inhibition, primary screen; O14649; CHO-KCNK3 thallium flux, FluxOR fluorescence; stronger effect = lower value; B-score at 10 µM; actives 0.84% (n = 340,000); AID 602410;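 active = B-score under library mean minus 4 SD, starting fluorescence ratio at most library mean plus 5 SD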;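 note: more negative B-score means stronger inhibition of thallium flux through KCNK3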
# hERG protect = shields human hERG channel from block by proarrhythmic agents. AID 1511. activation (rescue from dofetilide block), less the hit threshold, % at 10 µM. actives 0.51% (n = 310,000). CHO-hERG, FluxOR thallium flux, dofetilide IC70 present;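 active = activation above the mean of controls blocked by dofetilide plus 5 SD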;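 note: thallium influx through hERG after potassium depolarization seen as dye fluorescence rise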
# KCNK9 block = blocks the human KCNK9 two-pore domain potassium channel; HEK293 KCNK9, FluxOR thallium flux fluorescence; stronger effect = lower value; Q9NPC2; actives 1.2% (n = 310,000); B-score at 10 µM;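 active = ratio B-score over 3 SD below the library mean, with starting fluorescence within 5 SD of its mean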;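 note: negative B-score means less thallium flux so channel inhibition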
# KCC2 sec1 = KCC2 (human) modulation, secondary assay. actives 15% (n = 3,700). shares compounds with KCC2 mod. normalised thallium flux (F/F0 slope) at 10 µM. HEK293-KCC2, thallium flux, FluoZin2 fluorescence; stronger effect = higher value;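 active = thallium flux slope above the same plate's solvent-only control mean plus 3 SD; inconclusive = the two replicate wells disagree; inactive = no significant difference from solvent-only control wells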
# KCC2 bumet counter = bumetanide-insensitive thallium flux in KCC2 cells with ouabain, counter-screen | HEK293-KCC2 + bumetanide/ouabain, thallium flux FluoZin2; stronger effect = higher value | shares compounds with KCC2 mod | actives 49% (n = 3,700) | normalized thallium flux at 10 µM | AID 1714;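 active = thallium entry rate above the same plate's blocked-transporter control wells by more than 3 SD; inconclusive = the two repeat wells disagree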;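 note: raw slope of fluorescence over initial fluorescence between 10 and 20 s after thallium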
# KCC2 secondary2 = KCC2 (human) modulation, second secondary assay | normalized thallium flux at 10 µM | AID 1715 | HEK293-KCC2, thallium flux FluoZin2 fluorescence; actives lie on both sides; F/F0 rise rate, 10–20 s post-thallium | actives 23% (n = 3,700) | shares compounds with KCC2 mod;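 active = thallium flux slope more than 3 SD above or below the plate's solvent-only control mean, mostly below; inconclusive = the two repeat wells disagreed; inactive = no significant shift from solvent-only controls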;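 note: raw slope with 0.1% DMSO as baseline and bumetanide as block control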
# HEK counter1 = counter-screen for KCC2 modulators: effect in parental HEK293 cells | thallium flux rate (normalised fluorescence) at 10 µM | thallium flux FluoZin2, ouabain; baseline-ratio fluorescence slope, 10–20 s after thallium | actives 46% (n = 3,700) | shares compounds with KCC2 mod;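 active = thallium flux rate significantly above the same plate's solvent-only control wells, beyond their mean plus 3 SD; inconclusive = the two replicate wells gave conflicting results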
# KCC2 ouabain = KCC2 (human) modulation, ouabain retest; raw Tl+ flux slope (below DMSO = inhibition, above = activation) at 10 µM; actives 48% (n = 3,700); HEK293-KCC2, thallium flux FluoZin2 fluorescence; bidirectional: low = inhibitor, high = activator; shares compounds with KCC2 mod;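 active = thallium flux slope beyond 3 SD from same-plate DMSO control mean in most replicates, usually higher, sometimes lower; inconclusive = repeat tests gave conflicting results; inactive = no significant difference from controls in most replicates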;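 note: slope of initial-normalized fluorescence between seconds 10 and 20 after thallium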
# HEK293 Tl flux2 = acts in parental HEK cells, second KCC2 counter-screen | shares compounds with KCC2 mod | HEK293 parental, thallium flux FluoZin-2 fluorescence slope | actives 33% (n = 3,700) | AID 1718 | thallium flux slope at 10 µM;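 active = thallium flux slope above the same plate's solvent-control mean plus 3 SD in both duplicate wells; inconclusive = duplicate wells that disagreed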;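 note: run without ouabain in cells lacking the KCC2 cotransporter; slope of fluorescence scaled to its starting value between 10 and 20 s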
# * hit, by the source's call; i = inactive; ? = inconclusive; . = no result given. This is a sample that favours compounds with a hit; in the whole collection about 4.1% have one here.
SMILES,KCNQ1 pot,KCNQ1 block,KCC2 mod,KCNK3 inh,hERG protect,KCNK9 block,KCC2 sec1,KCC2 bumet counter,KCC2 secondary2,HEK counter1,KCC2 ouabain,HEK293 Tl flux2
O=C(CSc1ccc(-c2ccccc2)nn1)c1ccccc1,i,i,-4.1*,i,-6,i,0.0053,?,0.022*,0.0086,?,0.011
CC(C)(C)n1nnnc1C(c1ccncc1)N(Cc1ccccc1)Cc1ccco1 (stereo not drawn),i,i,-1.8,i,-13,i,.,.,.,.,.,.
O=C(Nc1cccnc1)c1ccc(COc2cc(Cl)ccc2Cl)o1,i,i,-5.2*,i,26*,i,0.0063,0.0051,?,0.0081,0.016*,0.0099
CCCCOC(=O)n1c(=O)oc2ccccc21,i,i,-4.3*,i,-7,i,0.012*,0.0058,0.036,0.0071,0.021,0.011
COc1ccccc1Nc1nn2c(=O)c3ccc(C(=O)N4CCCC(C)C4)cc3nc2s1 (stereo not drawn),i,i,.,i,-11,i,.,.,.,.,.,.
Cc1ccccc1NC(=S)N/N=C/C(C)c1ccccc1 (stereo not drawn),i,i,14*,i,-19,i,0.0051,0.027*,0.032,0.015*,?,0.018*
CNc1nc(-c2ccc3c(c2)CCN3C(=O)c2ccccc2F)cs1,i,i,-4.3*,i,-18,i,0.009,0.0065,0.035,0.0036,0.019,0.011
COc1cc(-c2c(C#N)c(=O)[nH]c3c2c(C)nn3-c2ccccc2)ccc1O,i,i,-5*,i,-22,i,0.0078,0.0041,0.03,0.0067,?,0.0093
COc1ccc(CCNc2oc(COc3ccccc3F)nc2C#N)cc1OC,.,.,-4*,i,.,.,0.0061,?,0.026*,0.0062*,0.015*,?
Cc1cc2ccccn2c1C(=O)c1nc(N2CCOCC2)ncc1Cl,i,i,-3.8*,i,-18,i,0.0073,?,0.026*,0.0074,0.017*,0.0098
Cc1ccc(Cn2c(SCCN3CCCCC3)nc3c2c(=O)n(C)c(=O)n3C)cc1,i,i,.,i,-12,i,.,.,.,.,.,.
Cc1ccc(N(CC(=O)NCCSc2ccccn2)S(=O)(=O)c2ccc(F)cc2)cc1,i,i,-4.2*,i,-8,i,0.0067,0.005,0.026*,0.0069,?,0.01
C/C(=N\NC(=S)Nc1cccc(C)c1)c1ccco1,13*,i,78*,i,5.8*,i,0.028*,0.085*,?,0.063*,0.058*,0.062*
COc1ccc(-n2c(Cc3cccn3C)nnc2SCC(=O)Nc2cccc(NC(C)=O)c2)cc1,i,i,.,i,-12,i,.,.,.,.,.,.
O=C(Nc1ccc(OC(F)(F)F)cc1)c1[nH]ncc1[N+](=O)[O-],i,i,13*,i,-4,i,0.0081,0.02*,0.033,0.022*,?,0.016*
Cc1noc(C)c1CN1C(=O)NC2(CCc3ccccc3C2)C1=O (stereo not drawn),i,i,0.12,i,-3,i,0.0097,0.0069,0.034,0.0074,0.022,0.01
Cc1cccc(NC(=S)N=Nc2c(O)n(CN3CCOCC3)c3ccccc23)c1C,i,i,5.3*,i,-3,i,0.024*,0.021*,0.035,0.012*,0.026*,0.012*
O=C1CCCc2oc3c(cc(NS(=O)(=O)c4ccc5c6c(cccc46)C(=O)N5)c4ccccc43)c21,i,i,-2.1,i,-26,i,.,.,.,.,.,.
Cc1noc(C(=O)NCc2ccc(F)cc2)c1Cl,i,i,6.8*,i,-17,i,0.0085,0.0067,0.029,0.007,0.021,0.0095
CN(C)c1nc(=NCc2ccco2)ss1,i,i,45*,i,-7,i,0.037*,0.06*,0.041,?,0.052*,?
O=c1cc(CSc2nc3ccccc3[nH]2)c2ccccc2[nH]1,i,i,-0.13,i,-13,i,.,.,.,.,.,.
Cc1ccc(S(=O)(=O)N2Cc3ccccc3CC2C(=O)NC(C)(C)C)cc1 (stereo not drawn),i,i,.,i,-3,i,.,.,.,.,.,.
Cc1cc(/N=C/C=C2\N(C)c3ccccc3C2(C)C)n(CCC#N)n1,i,i,-3.6*,i,-12,i,0.0078,0.0051,0.03,0.0056*,?,0.0096
COc1cccc(Oc2ncnc(N)c2[N+](=O)[O-])c1,i,i,.,i,-3,i,.,.,.,.,.,.
CC(=O)c1ccc(N2CCN(C(=O)C3CCN(S(=O)(=O)c4cccs4)CC3)CC2)cc1,i,i,.,i,-3,i,.,.,.,.,.,.
SMILES,KCNQ1 pot,KCNQ1 block,KCC2 mod,KCNK3 inh,hERG protect,KCNK9 block,KCC2 sec1,KCC2 bumet counter,KCC2 secondary2,HEK counter1,KCC2 ouabain,HEK293 Tl flux2
COc1ccccc1NS(=O)(=O)c1ccc(C)c(C(=O)NCC2(N(C)C)CCCCC2)c1,.,.,.,i,.,.,.,.,.,.,.,.
O=C(CSc1ccccc1C(=O)NCc1ccccc1)NC1CCCCCCC1,i,i,-4*,i,-12,i,0.0069,?,0.021*,0.0067,?,0.011
CCC(C(=O)O)n1nnc(-c2ccc(-c3ccc(OC)cc3)cc2)n1 (stereo not drawn),i,i,-0.35,i,-4,i,.,.,.,.,.,.
Cc1ccc(S(=O)(=O)Nc2ccc3cc([N+](=O)[O-])ccc3c2[N+](=O)[O-])cc1,.,.,.,i,.,.,.,.,.,.,.,.
O=C(NC(=S)Nc1ccccn1)c1cccc([N+](=O)[O-])c1,i,i,8*,i,-11,i,?,0.042*,0.035,0.014*,0.026,0.013*
CC(=O)Nc1ccc(-c2nc3cc(Cl)ccc3o2)cc1,i,i,.,i,-7,i,.,.,.,.,.,.
Oc1ccccc1Nc1nc(NCc2ccco2)c2ccccc2n1,i,i,-1.2,i,-25,i,.,.,.,.,.,.
C=CCn1c(SCC(=O)NCC2CCCO2)nc2c([nH]c3ccccc32)c1=O (stereo not drawn),i,i,.,i,-2,i,.,.,.,.,.,.
